≈ marks a conversion by molar mass, not a printed value. Calls of active or inactive are those of the source. No cut-off for these calls is given here.
Tests used:
Staphylococcus aureus = experiment: Antibacterial activity against Staphylococcus aureus ATCC 29213 assessed as bacterial growth inhibition incubated for 16 to 18 hrs by CLSI based antibiotic susceptibility testing method; type: functional; settings: time 16-18 hrs
In short: (§1)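 Broth microdilution in cation-adjusted Mueller-Hinton broth. Compounds were tested at […], with levofloxacin as reference and medium-only controls. Plates were incubated at 37 °C for 16-18 h. MIC was the lowest concentration with no visible growth; three independent determinations, each in duplicate.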

[1] = test system: Mycobacterium tuberculosis; experiment: Antimycobacterial activity against Mycobacterium tuberculosis H37Rv ATCC 27294 assessed as bacterial growth inhibition incubated for 7 days by resazurin dye based broth microdilution method; type: functional; settings: H37Rv ATCC 27294, 168 h, time 7 day
In short: (§2)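 Broth microdilution in Middlebrook 7H9 with 10% ADC-Tween-80 (0.2% glycerol, 0.05% Tween-80), inoculum ~10⁶ cfu/mL. Compounds came from 10 mg/mL DMSO stocks and were tested as two-fold serial dilutions at 37 °C, 7 days for M. tuberculosis H37Rv and 72 h for NTM. Growth was read visually with PrestoBlue resazurin dye; MIC was the lowest concentration preventing growth. Triplicate determinations, each in duplicate.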

Escherichia coli = experiment: Antibacterial activity against Escherichia coli ATCC 25922 assessed as bacterial growth inhibition incubated for 16 to 18 hrs by CLSI based antibiotic susceptibility testing method; type: functional, organism-based; settings: time 16-18 hrs; in short: as §1
Klebsiella pneumoniae = experiment: Antibacterial activity against Klebsiella pneumoniae BAA 1705 assessed as bacterial growth inhibition incubated for 16 to 18 hrs by CLSI based antibiotic susceptibility testing method; type: functional, organism-based; settings: time 16-18 hrs; in short: as §1
Acinetobacter baumannii = experiment: Antibacterial activity against Acinetobacter baumannii BAA 1605 assessed as bacterial growth inhibition incubated for 16 to 18 hrs by CLSI based antibiotic susceptibility testing method; type: functional, organism-based; settings: time 16-18 hrs; in short: as §1
Pseudomonas aeruginosa = experiment: Antibacterial activity against Pseudomonas aeruginosa ATCC 27853 assessed as bacterial growth inhibition incubated for 16 to 18 hrs by CLSI based antibiotic susceptibility testing method; type: functional, organism-based; settings: time 16-18 hrs; in short: as §1
[2] = test system: Mycobacteroides abscessus; experiment: Antimycobacterial activity against Mycobacterium abscessus ATCC 19977 assessed as bacterial growth inhibition incubated for 72 hrs by resazurin dye based broth microdilution method; type: functional, organism-based; in short: as §2
[3] = test system: Mycolicibacterium fortuitum; experiment: Antimycobacterial activity against Mycobacterium fortuitum ATCC 6841 assessed as bacterial growth inhibition incubated for 72 hrs by resazurin dye based broth microdilution method; type: functional, organism-based; in short: as §2
Mycobacteroides chelonae = experiment: Antimycobacterial activity against Mycobacteroides chelonae ATCC 35752 assessed as bacterial growth inhibition incubated for 72 hrs by resazurin dye based broth microdilution method; type: functional, organism-based; in short: as §2

SMILES	MIC (Staphylococcus aureus)	MIC [1]	growth inhibition (GI) (Escherichia coli)	growth inhibition (GI) (Klebsiella pneumoniae)	growth inhibition (GI) (Acinetobacter baumannii)	growth inhibition (GI) (Pseudomonas aeruginosa)	growth inhibition (GI) [2]	growth inhibition (GI) [3]	growth inhibition (GI) (Mycobacteroides chelonae)
O=C(CN1C(=O)c2cccc3cccc(c23)C1=O)NC1CCN(C(=S)Nc2ccc(Cl)cc2)CC1	> 64 µg/mL	> 64 µg/mL	inactive	inactive	inactive	inactive	inactive	inactive	inactive
O=C(CCN1C(=O)c2cccc3cccc(c23)C1=O)NC1CCN(C(=S)Nc2ccccc2)CC1	> 64 µg/mL	64 µg/mL (≈ 132 µM)	inactive	inactive	inactive	inactive	inactive	inactive	inactive
O=C(CN1C(=O)c2cccc3cccc(c23)C1=O)N1CCN(C(=S)Nc2ccccc2)CC1	> 64 µg/mL	16 µg/mL (≈ 34.9 µM)	inactive	inactive	inactive	inactive	inactive	inactive	inactive
O=C(CCN1C(=O)c2cccc3cccc(c23)C1=O)NC1CCN(C(=S)Nc2ccc(Cl)cc2)CC1	> 64 µg/mL	> 64 µg/mL	inactive	inactive	inactive	inactive	inactive	inactive	inactive
O=C(CCN1C(=O)c2cccc3cccc(c23)C1=O)N1CCN(C(=S)Nc2ccccc2)CC1	> 64 µg/mL	32 µg/mL (≈ 67.7 µM)	inactive	inactive	inactive	inactive	inactive	inactive	inactive
O=C1c2cccc3cccc(c23)C(=O)N1CCN1CCN(C(=S)Nc2ccccc2Cl)CC1	> 64 µg/mL	> 64 µg/mL	inactive	inactive	inactive	inactive	inactive	inactive	inactive
O=C(CN1C(=O)c2cccc3cccc(c23)C1=O)N1CCC(NC(=S)NC23CC4CC(CC(C4)C2)C3)CC1	4 µg/mL (≈ 7.54 µM)	32 µg/mL (≈ 60.3 µM)	inactive	inactive	inactive	inactive	inactive	inactive	inactive
O=C(Nc1ccc(Cl)cc1)N1CCN(CCN2C(=O)c3cccc4cccc(c34)C2=O)CC1	> 64 µg/mL	8 µg/mL (≈ 17.3 µM)	inactive	inactive	inactive	inactive	inactive	inactive	inactive

Reference: ChEMBL document CHEMBL5385966, “Synthesis and biological evaluation of new naphthalimide-thiourea derivatives as potent antimicrobial agents active against multidrug-resistant Staphylococcus aureus and Mycobacterium tuberculosis” (RSC Med Chem, 2024)
